The text below walks through data of ChEMBL document CHEMBL3994609, “Model-Based Discovery of Synthetic Agonists for the Zn2+-Sensing G-Protein-Coupled Receptor 39 (GPR39) Reveals Novel Biological Functions” (J Med Chem, 2017).

Data set [1] addresses T1, G-protein coupled receptor 39 (Homo sapiens, UniProt O43194).
T1 sequence (O43194 whole entry): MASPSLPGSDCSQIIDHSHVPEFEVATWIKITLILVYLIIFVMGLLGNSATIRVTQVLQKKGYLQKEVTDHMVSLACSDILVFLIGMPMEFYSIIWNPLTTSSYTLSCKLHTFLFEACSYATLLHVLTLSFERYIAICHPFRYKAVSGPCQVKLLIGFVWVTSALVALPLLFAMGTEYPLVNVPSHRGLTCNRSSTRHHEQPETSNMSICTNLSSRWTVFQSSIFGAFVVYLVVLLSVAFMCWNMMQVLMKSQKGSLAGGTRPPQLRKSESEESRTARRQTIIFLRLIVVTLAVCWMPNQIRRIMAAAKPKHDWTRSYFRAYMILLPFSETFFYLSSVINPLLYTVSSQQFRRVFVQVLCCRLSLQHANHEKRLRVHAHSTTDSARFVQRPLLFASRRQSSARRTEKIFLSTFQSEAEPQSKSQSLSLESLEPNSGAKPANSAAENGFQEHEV
The data set can be described thus: (§1) Agonist activity at human GPR39 expressed in HEK293 cells co-expressing Galphaq assessed as myo-[2-3H]inositol phosphate accumulation measured after 75 mins by scintillation proximity assay. The format is functional, cell-based.

Data set [2] deals with T1, G-protein coupled receptor 39. Description: Agonist activity at human GPR39 expressed in HEK293 cells co-expressing Galphaq assessed as myo-[2-3H]inositol phosphate accumulation in presence of 10 uM Zn2+ measured after 75 mins by scintillation proximity assay. In kind it is functional, cell-based. (In general: SPA uses beads or plates that emit light when radiolabelled molecules are held near them.)

Data set [3] concerns the target T2, G-protein coupled receptor 39 (Homo sapiens) (UniProt O43194).
T2 sequence (whole entry): T1 sequence (O43194 whole entry)
The description is as §1. In kind it is functional, cell-based.

Data set [4] concerns the target T2, G-protein coupled receptor 39 (Homo sapiens). The data set can be described thus: Agonist activity at human GPR39 expressed in HEK293 cells co-expressing Galphaq assessed as myo-[2-3H]inositol phosphate accumulation in presence of 100 nM Zn2+ measured after 75 mins by scintillation proximity assay. The format is functional, cell-based.
The target is the same in data set [5]. The data set can be described thus: Agonist activity at human GPR39 expressed in HEK293 cells co-expressing Galphaq assessed as myo-[2-3H]inositol phosphate accumulation in presence of 10 uM Zn2+ measured after 75 mins by scintillation proximity assay relative to zinc. In kind it is functional, cell-based.
For data set [6], the target named is T3, G-protein coupled receptor 39 (Mus musculus, UniProt Q5U431).
T3 sequence (Q5U431 whole entry): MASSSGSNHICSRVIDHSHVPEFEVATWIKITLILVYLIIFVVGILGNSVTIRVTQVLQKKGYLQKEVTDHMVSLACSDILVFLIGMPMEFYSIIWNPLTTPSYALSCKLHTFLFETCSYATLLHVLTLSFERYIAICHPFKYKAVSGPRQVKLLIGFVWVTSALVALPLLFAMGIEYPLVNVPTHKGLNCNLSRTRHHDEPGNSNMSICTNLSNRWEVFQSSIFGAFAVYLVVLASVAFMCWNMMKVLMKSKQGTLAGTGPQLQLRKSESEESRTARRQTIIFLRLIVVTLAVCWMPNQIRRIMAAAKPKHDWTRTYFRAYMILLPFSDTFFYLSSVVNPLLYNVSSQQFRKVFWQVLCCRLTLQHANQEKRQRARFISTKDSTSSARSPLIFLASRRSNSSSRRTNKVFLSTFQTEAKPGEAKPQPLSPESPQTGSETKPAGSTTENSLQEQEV
The data set can be described thus: Agonist activity at mouse GPR39 expressed in HEK293 cells co-expressing Galphaq assessed as myo-[2-3H]inositol phosphate accumulation measured after 75 mins by scintillation proximity assay. In kind it is functional, cell-based.

Data set [7] is described as follows: Intrinsic clearance in human liver microsomes assessed per mg protein at 3 uM measured after 45 mins by LC-MS/MS analysis. The format is ADME, microsome. The settings on record: read-out: CLH. A general note: Liver microsomes are a subcellular fraction often used to study metabolism.
Data set [8] in a line: Half life in human liver microsomes at 3 uM measured by LC-MS/MS analysis. In kind it is ADME, microsome.
For another data set, the system named is Pancreatic islet. The data set can be described thus: Induction of glucose-stimulated insulin release in mouse pancreatic islets at 1 uM pretreated for 24 hrs followed by glucose addition measured after 30 mins. In kind it is functional, cell-based. Summed up: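 Islets isolated from GPR39-deficient mice and wild-type littermates on five independent days, 2 to 3 mice per day; insulin secretion measured with vehicle or 1 μM compound.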

Calls of active or inactive are those of the source. The calls are words filed in the database; no cut-off is given here.

The term EC50 denotes the concentration needed to bring the measured effect to its halfway point. Usually half-life stands for how long it takes for the measured level to halve.

Take `Cc1nn(-c2ncnc3nc[nH]c23)c2c1C(C(=O)NCc1ccc(F)cc1)CC(=O)N2` (stereo not given): the results for the concentration giving a half-maximal response (EC50) in data set [1] and in data set [2] were 1220 nM and 4 nM, respectively.
Taken in the same sequence, the figures for `Cc1nn(-c2ncnc3nc[nH]c23)c2c1C(C(=O)N(C)c1nccs1)CC(=O)N2` (stereo not given) were 3300 nM and 18 nM.
Take `CC(C)(C)c1cc(C(=O)N/N=C/c2ccc(O)cc2O)[nH]n1`: the outcome in [3] and in data set [4] was inactive. For the same molecule, the EC50 in data set [2] is 240 nM. In addition, in data set [5], the fold change (FC) is 2.
For the molecule `Cc1nn(-c2ncnc3nc[nH]c23)c2c1C(c1ccc(OC(C)C)cc1)CC(=O)N2` (stereo not given), the results for the concentration for a half-maximal effect (EC50) in [1], in data set [2] and in data set [6] were 2700 nM, 18 nM and 380 nM, respectively. Besides, in data set [7], the microsomal CLint at 3 µM amounted to 58.3 µL/min/mg. The molecule further showed a half-life at 3 µM in data set [8] of 24 min. In the data set with Pancreatic islet, the outcome was inactive.
For the molecule `Cc1cc(C)nc(-n2nc(C)c3c2NC(=O)CC3c2ccc(F)cc2F)n1` (stereo not given), the EC50 in [1] was over 10000 nM.
As to `Cc1nn(-c2ncnc3nc[nH]c23)c2c1C(OCc1ccc(F)cc1)CC(=O)N2` (stereo not given), the figures for the half-maximal effective concentration (EC50) in data set [1] and in data set [2] were 126 nM and 1 nM, respectively.
For `Cc1cc(C)n(CCOC2CC(=O)Nc3c2c(C)nn3-c2ncnc3nc[nH]c23)n1` (stereo not given) the same measures were 2000 nM and 16 nM.
Take `Cc1nn(-c2ncnc3nc[nH]c23)c2c1C(NC(=O)Cc1cccs1)CC(=O)N2` (stereo not given): the EC50 in data set [1] was 244 nM; in [2], 3 nM.
For `Cc1nn(-c2ncnc3nc[nH]c23)c2c1C(OCCn1cccn1)CC(=O)N2` (stereo not given) the same measures were 2260 nM and 16 nM.
In the case of `OCC(O)/C=N/Nc1nc(Nc2ccccc2)nc(Nc2ccccc2)n1` (stereo not given), the result in [3] and in data set [4] was inactive. In addition, in data set [2], the concentration for a half-maximal effect (EC50) amounted to 750 nM. Also, the fold change (FC) in data set [5] was determined as 2.
With `Cc1nn(-c2ncnc3nc[nH]c23)c2c1C(OCc1ccc(Cl)cc1Cl)CC(=O)N2` (stereo not given), the 50% effective concentration (EC50) in data set [1] is 243 nM; in [2] it was 4 nM.
As to `Cc1nn(-c2ncnc3nc[nH]c23)c2c1C(C(=O)NCc1ccc3c(c1)OCO3)CC(=O)N2` (stereo not given), the EC50 in data set [1] came to 791 nM; in [2], 7 nM.
For `Cc1nn(-c2ncnc3nc[nH]c23)c2c1C(OC(=O)c1ccc(F)cc1)CC(=O)N2` (stereo not given) the same measures were 245 nM and 4 nM.
Taken in the same sequence, the figures for `Cc1nn(-c2ncnc3nc[nH]c23)c2c1C(C(=O)NCc1ccccc1)CC(=O)N2` (stereo not given) were 2930 nM and 5 nM.
Taken in the same sequence, the figures for `Cc1nn(-c2ncnc3nc[nH]c23)c2c1C(OC(=O)Cc1ccccc1)CC(=O)N2` (stereo not given) were 381 nM and 6 nM.
Turning to `Cc1nn(-c2ncnc3nc[nH]c23)c2c1C(c1ccc(F)cc1F)CC(=O)N2` (stereo not given), in data set [1], the EC50 was found to be 460 nM.
On to `Cc1nn(-c2ncnc3nc[nH]c23)c2c1C(OCc1ccc(C(C)C)cc1)CC(=O)N2` (stereo not given), for which the EC50 in data set [1] came out at 1690 nM; in data set [2], 5 nM.
As for `C=CCN1c2c(n(C)c(=O)n(C)c2=O)NC1N/N=C/c1ccc(O)cc1O` (stereo not given), the result in data set [3] and in data set [4] was inactive. Moreover, in data set [2], the concentration for a half-maximal effect (EC50) was found to be 340 nM. Also, in data set [5], the fold change (FC) was 2.
`Cc1nn(-c2ncnc3nc[nH]c23)c2c1C(C(=O)N(C)c1ccccc1)CC(=O)N2` (stereo not given): the EC50 in data set [1] was determined as 5220 nM; in data set [2], 32 nM.
For `Cc1nn(-c2ncnc3nc[nH]c23)c2c1C(OCc1ccc(C#N)cc1)CC(=O)N2` (stereo not given) the same measures were 60 nM and 4 nM.
Taken in the same sequence, the figures for `Cc1nn(-c2ncnc3nc[nH]c23)c2c1C(OCCn1nccc1C)CC(=O)N2` (stereo not given) were 1620 nM and 10 nM.
Turning to `Cc1nn(-c2ncnc3nc[nH]c23)c2c1C(NC(=O)c1ccccc1)CC(=O)N2` (stereo not given), the figures for the half-maximal effective concentration (EC50) in data set [1] and in data set [2] were 158 nM and 3 nM, respectively.
Taken in the same sequence, the figures for `Cc1nn(-c2ncnc3nc[nH]c23)c2c1C(OCC(C)C)CC(=O)N2` (stereo not given) were 111 nM and 4 nM.
For `CCCCCCCCOC1CC(=O)Nc2c1c(C)nn2-c1ncnc2nc[nH]c12` (stereo not given), the half-maximal effective concentration (EC50) in [1] stood at 388 nM; in data set [2], 8 nM.
Taken in the same sequence, the figures for `CCC(C(=O)NC1CC(=O)Nc2c1c(C)nn2-c1ncnc2nc[nH]c12)c1ccccc1` (stereo not given) were 79 nM and 5 nM.
Regarding `Cc1nn(-c2ncnc3nc[nH]c23)c2c1C(C(=O)Nc1ccccc1)CC(=O)N2` (stereo not given), the EC50 in data set [2] was 10 nM.
As for `Cc1nn(-c2ncnc3nc[nH]c23)c2c1C(OCc1ccccc1C#N)CC(=O)N2` (stereo not given), the figures for the EC50 in data set [1] and in data set [2] were 127 nM and 8 nM, respectively.
Turning to `C/C(=N\NC(=O)c1cc2ccccc2cc1O)c1ccc(N)cc1`, the outcome in [3] and in data set [4] was inactive. For the same molecule, in data set [2], the EC50 worked out at 1100 nM. Besides, the fold change (FC) in data set [5] was determined as 2.
On to `Cc1nn(-c2ncnc3nc[nH]c23)c2c1C(OCc1ccccc1Cl)CC(=O)N2` (stereo not given), for which the EC50 in data set [1] came to 47 nM; in data set [2] it was 2 nM.
Consider `Cc1noc(C)c1COC1CC(=O)Nc2c1c(C)nn2-c1ncnc2nc[nH]c12` (stereo not given), for which, in data set [2], the concentration giving a half-maximal response (EC50) turned out to be 5 nM.
For `Cc1nn(-c2ncnc3nc[nH]c23)c2c1C(OCCc1ccccc1)CC(=O)N2` (stereo not given), the concentration for a half-maximal effect (EC50) in [1] was 40 nM; in data set [2], 3 nM.
Taken in the same sequence, the figures for `Cc1nn(-c2ncnc3nc[nH]c23)c2c1C(OCc1ccccc1F)CC(=O)N2` (stereo not given) were 78 nM and 4 nM.
For `Cc1nn(-c2ncnc3nc[nH]c23)c2c1C(OCC(=O)c1ccc(F)cc1)CC(=O)N2` (stereo not given) the same measures were 973 nM and 3 nM.
For `COc1ccc(CCOC2CC(=O)Nc3c2c(C)nn3-c2ncnc3nc[nH]c23)cc1` (stereo not given), the concentration for a half-maximal effect (EC50) in data set [1] worked out at 70 nM; in data set [2], 2 nM.
For `Cc1nn(-c2ncnc3nc[nH]c23)c2c1C(OC1CCCC1)CC(=O)N2` (stereo not given) the same measures were 62 nM and 2 nM.
Taken in the same sequence, the figures for `Cc1nn(-c2ncnc3nc[nH]c23)c2c1C(NC(=O)Cc1ccccc1)CC(=O)N2` (stereo not given) were 418 nM and 3 nM.
